Test results published in ChEMBL document CHEMBL1141650, “Antitumor polycyclic acridines. 20. Search for DNA quadruplex binding selectivity in a series of 8,13-dimethylquino[4,3,2-kl]acridinium salts: telomere-targeted agents” (J Med Chem, 2008).

Assays:
[1] = Growth inhibition of human NCI60 cells after 2 days; type: functional
[2] = Selectivity index, ratio of GI50 for human NCI60 cells to IC50 for telomerase by TRAP assay; type: functional
[3] = Inhibition of telomerase by TRAP assay
[4] = Stability of F21T DNA quadruplex sequence d[G3(T2AG3)3] assessed as thermal denaturation by FRET analysis
Method in brief: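 FRET melting of F21T, d[G3(T2AG3)3] labelled with 5′ fluorescein and 3′ tamra, with compound at 1 µM. Lithium chloride buffer held sodium at 10 mM. Tm was taken where normalized fluorescence equalled 0.5, and ∆Tm as the ligand-induced change.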

Homo sapiens [5] = species: Homo sapiens; experiment: Binding affinity to quadruplex human telomeric sequence d[AG3(TTAGGG3) by fluorescence titration method
Method in brief: (§1)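 Fluorescence titration, read as ligand fluorescence quenching on DNA binding. Quadruplex was d[AG3(TTAGGG)3] and duplex ST-DNA. K came from a model fit to the titration data, and the ratio was taken as quadruplex K over duplex K.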

Salmonidae [6] = experiment: Binding affinity to salmon testis duplex genomic DNA by fluorescence titration method; method in brief: as §1
[7] = Ratio of binding constant K for G-quadruplex human telomeric sequence d[AG3(TTAGGG3) to binding constant K for salmon testis duplex genomic DNA by fluorescence titration method; method in brief: as §1
Homo sapiens [8] = species: Homo sapiens; experiment: Binding affinity to quadruplex human telomeric sequence d[AG3(TTAGGG3) by surface plasmon resonance method
Method in brief: (§2)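 SPR in 10 mM HEPES pH 7.4 with 200 mM KCl, 3 mM EDTA, 0.005% surfactant P20. Quadruplex was human telomeric d[AG3(TTAGGG)3] and duplex the alternating GC eight base pair hairpin d[(CG)8]. Equilibrium binding constants K were determined, and the ratio taken as quadruplex K over duplex K.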

[9] = Binding affinity to duplex DNA d[(CG)8] by surface plasmon resonance method; method in brief: as §2
[10] = Ratio of binding constant K for G-quadruplex human telomeric sequence d[AG3(TTAGGG3) to binding constant K for duplex DNA d[(CG)8] by surface plasmon resonance method; method in brief: as §2
Homo sapiens [11] = species: Homo sapiens; experiment: Stabilization of G-quadruplex in human cmyc Pu27 DNA sequence assessed as decrease in full length product at less than 1 uM by Taq polymerase arrest assay relative to G-quadruplex arrest; design: scale not given: the % may be the effect or the level left
Method in brief: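 Taq polymerase arrest: the quadruplex-forming sequence sat in a cassette template, and a radiolabeled primer was extended by the polymerase. Full-length (77-mer) and arrest product bands were quantified and their ratio plotted against drug concentration. IC50 was the concentration giving 50% decrease in full-length product relative to arrest products.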

[12] = Binding affinity to poly[dA-dT]2 by UV titration
Method in brief: (§3)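 UV absorbance titration following the bathochromic shift on duplex binding. Data were fitted to one binding mode or to two (strong Ks and weak Kw) modes.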

[13] = Binding affinity to poly[dG].poly[dC] by UV titration; method in brief: as §3
[14] = Binding affinity to poly[dG-dC]2 by UV titration; method in brief: as §3
Salmonidae [15] = experiment: Binding affinity to salmon testis DNA by UV titration; method in brief: as §3
[16] = Binding affinity to poly[dA].poly[dT] by UV titration; method in brief: as §3
Salmonidae [17] = experiment: Increase in melting temperature of salmon testis DNA

SMILES | GI50 ([1]; Homo sapiens, NCI60, 48 h) | Selectivity index [2] | IC50 [3] | ΔTm [4] | K (Homo sapiens [5]) | K (Salmonidae [6]) | Ratio [7] | also measured
CCCCCCCCCCCC(=O)Nc1ccc2c3cccc4c3c([n+](C)c2c1)-c1ccccc1N4C | 540 nM | – | – | – | – | – | – | –
COc1cc2c3c([n+](C)c4ccccc4c3c1)-c1ccc(/C=C/C(=O)N3CCOCC3)cc1N2C (stereo in doubt; 9r) | – | – | – | – | – | – | – | GI50 [1]: 43600 nM
CN1c2ccccc2-c2c3c1cccc3c1ccc(N)cc1[n+]2C.[I-] | 3550 nM | 1.9 | 1860 nM | – | – | – | – | –
COc1cc(NS(C)(=O)=O)ccc1Nc1c2ccccc2nc2ccccc12 | – | – | – | 0 °C | – | – | – | –
COc1cc2c3c([n+](C)c4ccc(Cl)cc4c3c1)-c1ccccc1N2C.[I-] | 740 nM | 2.6 | 280 nM | 9 °C | 6.4 10^5/M | 2.2 10^5/M | 2.9 | –
CN1c2ccccc2-c2c3c1cccc3c1ccc(N(C)S(=O)(=O)c3ccc(F)cc3)cc1[n+]2C.[I-] | 10000 nM | 14 | 730 nM | – | 1.9 10^5/M | 0.83 10^5/M | 2.3 | K (Homo sapiens [8]): 48 10^5/M; K [9]: 17 10^5/M; Ratio [10]: 2.8
COc1cc2c3c([n+](C)c4ccccc4c3c1)-c1ccc(/C=C/C(=O)N3CCOCC3)cc1N2C (stereo in doubt; 9t) | – | – | – | – | – | – | – | GI50 [1]: > 100000 nM
CN1c2ccccc2-c2cccc3nc4ccccc4c1c23 | 320 nM | – | – | – | – | – | – | –
Cc1cc2c3c([n+](C)c4ccc(Cl)cc4c3c1)-c1cc(Cl)ccc1N2C | 4710 nM | – | – | – | – | – | – | –
c1cc2c3c(c1)-c1cccc4nc5ccccc5c(c14)N3CC2 | 60 nM | – | – | – | – | – | – | –
CN1c2ccccc2-c2c3c1cc(/C=C/C(=O)N1CCOCC1)cc3c1cc(Cl)ccc1[n+]2C | 12300 nM | – | – | – | – | – | – | –
CC(=O)Nc1ccc2c3cccc4c3c([n+](C)c2c1)-c1ccccc1N4C.[I-] | – | 32 | 380 nM | 10 °C | 3.7 10^5/M | 0.63 10^5/M | 5.9 | K (Homo sapiens [8]): 240 10^5/M; K [9]: 3.8 10^5/M; Activity (Homo sapiens [11]): 50%; Ratio [10]: 63
CN1c2ccccc2-c2c3c1cccc3c1ccc(NC(=O)c3ccccc3)cc1[n+]2C | 6610 nM | – | – | – | – | – | – | –
c1ccc2c(c1)Nc1cccc3cc4[n+](c-2c13)CCC4 | 90 nM | – | – | – | – | – | – | –
CCOC(=O)Nc1ccc2c3cccc4c3c([n+](C)c2c1)-c1ccccc1N4C | 660 nM | – | – | – | – | – | – | –
CN1c2ccccc2-c2c3c1cccc3c1ccc(NC(=O)C(C)(C)C)cc1[n+]2C.[I-] | 3300 nM | 14 | 230 nM | – | 11 10^5/M | 1.2 10^5/M | 9.2 | –
CN1c2ccccc2-c2c3c1cccc3c1cc(/C=C/C(=O)N3CCOCC3)ccc1[n+]2C | 67600 nM | – | 370 nM | 4.5 °C | 3.2 10^5/M | 0.31 10^5/M | 10.3 | K (Homo sapiens [8]): 71 10^5/M; K [9]: 25 10^5/M; Activity (Homo sapiens [11]): 50%; Ratio [10]: 2.8

SMILES | GI50 ([1]; Homo sapiens, NCI60, 48 h) | Selectivity index [2] | IC50 [3] | ΔTm [4] | K (Homo sapiens [5]) | K (Salmonidae [6]) | Ratio [7] | also measured
CCN1c2ccccc2-c2c3c1cc(C)cc3c1ccccc1[n+]2CC.[I-] | 1100 nM | 0.6 | 2000 nM | 0 °C | – | – | – | –
COS(=O)(=O)[O-].Cc1ccc2c(c1)-c1c3c(cc(C)cc3c3cc(C)ccc3[n+]1C)N2C | – | 1.6 | 250 nM | 7 °C | – | 2.4 10^5/M | – | K [12]: 4 10^5/M; K [13]: 1 10^6/M; K [14]: 1.2 10^6/M; K (Homo sapiens [8]): 74 10^5/M; K (Salmonidae [15]): 8 10^6/M; K [9]: 5.4 10^5/M; Activity (Homo sapiens [11]): 50%; K [16]: 4 10^6/M; Ratio [10]: 13.7
CN1c2ccccc2-c2c3c1cccc3c1ccccc1[n+]2C.[I-] | 7580 nM | 4.8 | 1550 nM | 2.8 °C | 0.91 10^5/M | 0.71 10^5/M | 1.3 | –
COC(=O)/C=C/c1ccc2c(c1)N(C)c1cc(OC)cc3c1c-2[n+](C)c1ccccc31 | 4570 nM | – | – | – | – | – | – | –
CN1c2ccccc2-c2c3c1cccc3c1ccc(NC(=O)C(F)(F)F)cc1[n+]2C.[I-] | 2200 nM | 7 | 310 nM | – | 6 10^5/M | 0.7 10^5/M | 8.6 | K (Homo sapiens [8]): 130 10^5/M; K [9]: 3.8 10^5/M; Ratio [10]: 34.2
COc1cc2c3c([n+](C)c4ccccc4c3c1)-c1ccc(Cl)cc1N2C | 750 nM | – | – | – | – | – | – | –
CC(=O)Nc1ccc2c(c1)c1cccc3c1c([n+]2C)-c1ccccc1N3C.[I-] | 81300 nM | 195 | 410 nM | – | 3.1 10^5/M | 0.53 10^5/M | 5.8 | K (Homo sapiens [8]): 250 10^5/M; K [9]: 4.4 10^5/M; Ratio [10]: 57
Cc1cc2c3c([n+](C)c4ccc(F)cc4c3c1)-c1cc(F)ccc1N2C | – | – | 330 nM | 8 °C | 2.7 10^5/M | 0.56 10^5/M | 4.8 | K [12]: 6 10^5/M; K [13]: 1 10^6/M; K [14]: 6 10^6/M; K (Homo sapiens [8]): 110 10^5/M; K (Salmonidae [15]): 2 10^5/M; Tm (Salmonidae [17]): 10.8 °C; K [9]: 3.4 10^5/M; Activity (Homo sapiens [11]): 50%; K [16]: 8 10^4/M; Ratio [10]: 32.3
CNc1ccc2c3cccc4c3c([n+](C)c2c1)-c1ccccc1N4C | 460 nM | – | – | – | – | – | – | –
COS(=O)(=O)[O-].Cc1cc2c3c([n+](C)c4ccccc4c3c1)-c1ccccc1N2C | 1290 nM | 1.7 | 740 nM | 2 °C | – | – | – | –
Nc1ccc2c(c1)Nc1c3ccccc3nc3cccc-2c13 | 1480 nM | – | – | – | – | – | – | –
CN(C)c1ccc2c3cccc4c3c([n+](C)c2c1)-c1ccccc1N4C | 280 nM | – | – | 3.8 °C | – | – | – | –
CC(=O)OCCCc1cc2c3c([n+](C)c4ccc(CCCOC(C)=O)cc4c3c1)-c1ccccc1N2C | – | – | – | 0.5 °C | 1.6 10^5/M | 0.94 10^5/M | 1.7 | K (Homo sapiens [8]): 2.4 10^5/M; K [9]: 1.7 10^5/M; Ratio [10]: 1.4
CCCCC(=O)Nc1ccc2c3cccc4c3c([n+](C)c2c1)-c1ccccc1N4C | 1000 nM | – | – | – | – | – | – | –
COC(=O)CCCCC(=O)Nc1ccc2c3cccc4c3c([n+](C)c2c1)-c1ccccc1N4C.[I-] | 6020 nM | 27 | 210 nM | – | 10 10^5/M | 0.68 10^5/M | 14.7 | –
CN1c2ccccc2-c2c3c1cccc3c1cc(Cl)ccc1[n+]2C.[I-] | 3160 nM | 12 | 260 nM | 5 °C | 6.7 10^5/M | 1.1 10^5/M | 6 | –
